Results of several laboratories.
Target: Mitogen-activated protein kinase 11 (MAPK11, Homo sapiens, UniProt Q15759)

With `C[C@H]1CCN(c2nccc(-c3cnn4ncccc34)n2)C1` the remaining binding was 55% (binding, competition with immobilised ligand; 1 µM).
With `Nc1ncc2c(n1)-c1c([nH]c3ccc(C#CC4CC4)cc13)CCCC2` the remaining binding was 100% (binding, competition with immobilised ligand; 1 µM).
For `CN(c1nccc(-c2cnn3ncccc23)n1)C1CC1`, the remaining binding was 89% (binding; 1 µM).
The remaining binding of `O=S(=O)(NC1CCC(c2cc(F)ccc2F)(S(=O)(=O)c2ccc(Cl)cc2)CC1)C(F)(F)F` (stereo not shown) is reported as 94% (cell-free assay, competition with immobilised ligand; 1 µM).
`CNC(=O)[C@@H]1CC[C@@H](n2c(-c3ccc4cnccc4c3)nc3ccc(C(=O)NCc4cccc(C(N)=O)c4)cc32)C1` has a remaining binding of 100% (binding, competition with immobilised ligand; 1 µM).
For `O=C(N[C@H]1CCCCC/C=C\C2C[C@@]2(C(=O)O)NC(=O)[C@@H]2C[C@@H](Oc3ccncc3)CN2C1=O)OC1CCCC1` (stereo partly shown), the remaining binding was 100% (binding, competition with immobilised ligand; 1 µM).
`FC(F)(F)Oc1cccc(-c2cnc3ccc(-c4ccncc4)nn23)c1` gave a remaining binding of 89% (cell-free assay, competition with immobilised ligand; 5 µM).
`c1cnn2ncc(-c3ccnc(N4CCC45COC5)n3)c2c1` gave a remaining binding of 100% (binding, competition with immobilised ligand; 1 µM).
For `O=C(NCC1CCOCC1)c1n[nH]cc1NC(=O)c1c(F)cccc1F`, the remaining binding was 96% (binding, competition with immobilised ligand; 1 µM).
`COc1cc(-c2cn(C3CCc4ccccc4N(CC(F)(F)F)C3=O)nn2)ccc1-n1ccc(C)n1` (stereo not shown) gave a remaining binding of 82% (cell-free assay, competition with immobilised ligand; 1 µM).
With `O=C(c1ccc(Nc2ncc(Cl)c(-c3cc4ccccc4s3)n2)cc1)N1CCC(N2CCCC2)CC1` the remaining binding was 82% (binding, competition with immobilised ligand; 1 µM).
For `CN(CCCC(F)(F)F)c1nccc(-c2cnn3ncccc23)n1`, the remaining binding was 93% (binding, competition with immobilised ligand; 1 µM).
The remaining binding of `CCS(=O)(=O)c1cc2cc(C[C@](O)(CC(C)(C)c3ccc(F)cc3C(N)=O)C(F)(F)F)[nH]c2cn1` is reported as 100% (cell-free assay, competition with immobilised ligand; 1 µM).
The remaining binding of `O=C(c1ccc(Nc2nccc(-c3cc4ccccc4s3)n2)cc1)N1CCC(N2CCCC2)CC1` is reported as 95% (binding, competition with immobilised ligand; 1 µM).
For `N[C@@H]1CCN(c2nccc(-c3cnn4ncccc34)n2)C1`, the remaining binding was 100% (binding, competition with immobilised ligand; 1 µM).
With `C=CC(=O)N1CCC(C(=O)NCC(=O)N2CCN(c3nc(-c4cnc(N)nc4C(F)F)nc(N4CCOCC4)n3)CC2)CC1` the remaining binding was 89% (binding, competition with immobilised ligand; 1 µM).
With `CC(=O)N1CCC(c2ccc(C(=O)NC3=NCCN3)cc2C(F)(F)F)CC1` the remaining binding was 98% (cell-free assay, competition with immobilised ligand; 1 µM).
The remaining binding of `C[C@@H]1CN(c2ccc3ncc(-c4ccc5[nH]nc(C6CC6)c5c4)n3n2)C[C@H](C)O1` is reported as 100% (binding, competition with immobilised ligand; 50 nM).
The remaining binding of `CN(C)c1ncnc(-c2ccc3nc(Nc4cc(CN5CCN(C(=O)CC(F)(F)F)CC5)ccn4)[nH]c3c2)c1Cl` is reported as 97% (cell-free assay, competition with immobilised ligand; 1 µM).
With `O=C(c1ccc(Nc2ncc(Cl)c(-c3ccc(Cl)s3)n2)cc1)N1CCC(N2CCCC2)CC1` the remaining binding was 73% (binding, competition with immobilised ligand; 1 µM).
With `C[C@@H](c1ccc(-n2cnc3c(N)ncnc32)cc1)N1CCc2nn(C)c(Cc3ccccc3)c2C1=O` the remaining binding was 92% (binding, competition with immobilised ligand; 0.1 µM).
`C[C@@]1(Cc2ccc(C#N)cc2)C(=O)N(c2cc(Cl)cc(Cl)c2)c2ncc(C(=O)NC3(c4nc(C5CCC5)no4)CC3)n21` gave a remaining binding of 100% (cell-free assay, competition with immobilised ligand; 1 µM).
